The record followed here is ChEMBL document CHEMBL4477216, “Discovery and Optimization of Small Molecule Splicing Modifiers of Survival Motor Neuron 2 as a Treatment for Spinal Muscular Atrophy” (J Med Chem, 2016).

For data set [1], the species on record is Homo sapiens. As to the kind of experiment: Inhibition of mRNA splicing of human SMN2 exon 7 transfected in HEK293H cells assessed as compound concentration required to increase full-length SMN2 mRNA level by 1.5 times after 24 hrs by RT-qPCR analysis relative to GAPDH. The data set is classed as cell-based. In outline:
(§1)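 HEK293H cells stably carrying the SMN2 minigene (exon 6 to 5' exon 8 fused to firefly luciferase) were plated and held for 6 h, then treated 24 h in duplicate at varying concentrations (0.5% DMSO). Full-length minigene mRNA and GAPDH were quantified by TaqMan RT-qPCR using actual PCR efficiencies. Results were normalized to GAPDH and DMSO and expressed as fold change versus DMSO.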
A general note: Real-time PCR tracks product formation cycle by cycle.

Data set [2] is filed under the species Homo sapiens. In words: Inhibition of mRNA splicing of SMN2 exon 7 in GM03813 fibroblasts derived from SMA patient assessed as compound concentration required to increase SMN protein level by 1.5 times after 24 hrs by HTRF assay.
Data set [3] can be described thus: Apparent permeability in human Caco2 cells. The conditions noted are these: Caco-2. The data set is classed as ADME, cell-based. In outline: (§2)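 Bidirectional permeability was measured across a Caco-2 cell monolayer. Papp was reported, and efflux was expressed as the B-A/A-B ratio.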
A general note: Caco-2 monolayers are a common model of the intestinal barrier.

A short description of data set [4]: Efflux ratio of apparent permeability from basolateral to apical over apical to basolateral side in human Caco2 cells. The data set is classed as ADME, cell-based. The conditions noted are these: Caco-2. In outline:
as §2

The nature of data set [5]: Protein binding in human plasma. The conditions noted are these: read-out: PPB (converted). The data set is classed as ADME, cell-free.
A short description of data set [6]: AUC (0 to 6 hrs) in Sprague-Dawley rat at 10 mg/kg, po. The conditions noted are these: in vivo. On the set-up: dose 10 mg/kg, time < 6 hr, route oral. The data set is classed as ADME, organism-based. In outline: (§3)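 Male Sprague-Dawley rats got a single oral 10 mg/kg dose as a suspension in 0.5% hydroxypropyl methylcellulose with 0.1% Tween-80. Plasma was sampled at several time points up to 6 h post dose to give AUC0-6h. Total brain concentration was taken at 6 h to give the brain/plasma ratio.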

Data set [7] is described as follows: Ratio of drug level in brain to plasma of Sprague-Dawley rat at 10 mg/kg, po measured at 6 hrs. The data set is classed as ADME, organism-based. The conditions noted are these: brain and plasma, read-out: BPR. In outline:
as §3

Data set [8] is filed under the species Homo sapiens. As to the kind of experiment: Inhibition of mRNA splicing of human SMN2 exon 7 transfected in HEK293H cells assessed as maximum fold of increase in full-length SMN2 mRNA level after 24 hrs by RT-qPCR analysis relative to GAPDH. The data set is classed as cell-based. In outline:
as §1

The species named for data set [9] is Homo sapiens. As to the kind of experiment: Inhibition of mRNA splicing of human SMN2 exon 7 transfected in HEK293H cells assessed as compound concentration required to increase full-length SMN2 mRNA level by 1.5 times after 24 hrs by RT-qPCR analysis. The data set is classed as cell-based. The gist of the method:
as §1

The species entered for data set [10] is Homo sapiens. In words: Inhibition of mRNA splicing of human SMN2 exon 7 transfected in HEK293H cells assessed as maximum fold of increase in full-length SMN2 mRNA level after 24 hrs by RT-qPCR analysis relative to control. The data set is classed as cell-based. The gist of the method: as §1
The species named for data set [11] is Homo sapiens. As to the kind of experiment: Inhibition of mRNA splicing of SMN2 exon 7 in GM03813 fibroblasts derived from SMA patient assessed as maximum fold increase of SMN protein level by 1.5 times after 24 hrs by HTRF assay relative to control.

The structures appear in SMILES notation. A value given as a limit tells only on which side of the number the result lay.

Usually Papp stands for a coefficient for how fast a substance crosses the barrier. The efflux ratio is a quotient of directional permeabilities that is used to spot active efflux. The term AUC(0-t) denotes exposure summed from dosing to a finite time, without extrapolation to infinity.

For the molecule `Cc1cn2cc(-c3cc4ccc(N5CCN(C)CC5)cc4oc3=O)nc2c(C)n1`, the EC1.5 in the data set listed under Homo sapiens [1] stood at 18 nM; in the data set listed under Homo sapiens [2], 31 nM. Moreover, the Papp in [3] came to 1.4 ×10⁻⁶ cm/s. In addition, the efflux ratio in data set [4] stood at 1.1. Also, the fraction unbound in data set [5] is 0.03. Also, the AUC(0-t) at 6 h in [6] stood at 530 ng·h/mL. The Kp at 6 h in data set [7] was determined as 0.7.

Turning to `CN(C)c1ccc2cc(-c3nc4ccccc4o3)c(=O)oc2c1`, the results for the EC1.5 in the data set filed under Homo sapiens [1] and in the data set listed under Homo sapiens [9] were 22000 nM and greater than 32 µM, respectively. For the same molecule, the fold change (FC) came out at 1.5 in the data set filed under Homo sapiens [8] and 1.2 in the data set listed under Homo sapiens [10].

Consider `O=c1oc2cc(N3CCNCC3)ccc2cc1-c1nc2ccccc2o1`, for which the EC1.5 was 8700 nM in the data set listed under Homo sapiens [1], 10 µM in the data set filed under Homo sapiens [9] and greater than 10000 nM in the data set listed under Homo sapiens [2]. Also, the figures for the fold change (FC) in the data set filed under Homo sapiens [8], in the data set listed under Homo sapiens [10] and in the data set listed under Homo sapiens [11] were 25, 7 and 1, respectively.

For `O=c1oc2cc(N3CCCCC3)ccc2cc1-c1nc2ccccc2o1`, the EC1.5 was greater than 32000 nM in the data set listed under Homo sapiens [1] and greater than 32 µM in the data set listed under Homo sapiens [9]. Further, the fold change (FC) in the data set filed under Homo sapiens [8] and in the data set listed under Homo sapiens [10] was 1 in each case.

As for `Cc1cn2cc(-c3cc4ccc(N5CCN(C)[C@@H](C)C5)cc4oc3=O)nc2c(C)n1`, the EC1.5 in the data set filed under Homo sapiens [2] is 63 nM. This molecule also had an AUC(0-t) at 6 h in data set [6] of 260 ng·h/mL. In addition, in data set [7], the Kp at 6 h was 19.

With `Cc1cn2cc(-c3cc4ccc(N5CCNCC5)cc4c(=O)o3)nc2c(C)n1`, the EC1.5 turned out to be 8 nM in the data set listed under Homo sapiens [1] and 39 nM in the data set listed under Homo sapiens [2]. Moreover, the Papp in [3] was found to be 4.4 ×10⁻⁶ cm/s. In addition, in [4], the efflux ratio was 2.6. The fraction unbound in data set [5] was 0.1. Moreover, the AUC(0-t) at 6 h in [6] came out at 280 ng·h/mL. For the same molecule, in data set [7], the Kp at 6 h worked out at 0.6.

Take `Cc1cn2cc(-c3cc4ccc(N5CCN(C)CC5)cc4c(=O)o3)nc2cn1`: the EC1.5 in the data set listed under Homo sapiens [2] stood at 120 nM. The AUC(0-t) at 6 h in data set [6] was less than 10 ng·h/mL.

Turning to `Cc1cn2cc(-c3cc4ccc(N5CCNCC5)cc4oc3=O)nc2c(C)n1`, the EC1.5 came out at 2 nM in the data set listed under Homo sapiens [1] and 15 nM in the data set filed under Homo sapiens [2]. In addition, the AUC(0-t) at 6 h in data set [6] was found to be 340 ng·h/mL. Also, the Kp at 6 h in data set [7] was found to be 6.5.

Turning to `O=c1oc2cc(N3CCOCC3)ccc2cc1-c1nc2ccccc2o1`, the EC1.5 in the data set listed under Homo sapiens [1] was greater than 32000 nM; in the data set filed under Homo sapiens [9], greater than 32 µM. Also, the fold change (FC) in the data set listed under Homo sapiens [8] was 1; in the data set listed under Homo sapiens [10], 1.1.

As to `Cc1cn2nc(-c3cc(=O)n4cc(N5CCNCC5)ccc4n3)cc2c(C)n1`, the values for the EC1.5 in the data set listed under Homo sapiens [1] and in the data set listed under Homo sapiens [2] were 6 nM and 31 nM, respectively. Moreover, the Papp in data set [3] turned out to be 14 ×10⁻⁶ cm/s. In addition, the efflux ratio in data set [4] was found to be 2.8. In [5], the fraction unbound was 0.3. In [6], the AUC(0-t) at 6 h came to 380 ng·h/mL. Besides, in data set [7], the Kp at 6 h is less than 0.1.

As for `Cc1cn2nc(-c3cc(=O)n4cc(N5CCN(C)CC5)ccc4n3)cc2cn1`, in the data set listed under Homo sapiens [2], the EC1.5 worked out at 300 nM. In addition, in data set [6], the area under the curve AUC(0-t) at 6 h was less than 10 ng·h/mL.

With `COc1ccc(-c2cc3ccc(N4CCNCC4)nc3oc2=O)cc1OC`, the EC1.5 in the data set listed under Homo sapiens [1] was 8800 nM; in the data set filed under Homo sapiens [2] it was greater than 10000 nM. Also, the fold change (FC) in the data set filed under Homo sapiens [11] was 1.

As to `Cc1cn2cc(-c3cc4ccc(N5CCN(C)CC5)cc4oc3=O)nc2cn1`, the EC1.5 in the data set filed under Homo sapiens [2] was found to be 69 nM. Besides, in [3], the Papp was found to be 2.7 ×10⁻⁶ cm/s. The efflux ratio in data set [4] was determined as 0.74. Also, in [5], the fraction unbound was 0.03. In addition, in data set [6], the exposure AUC(0-t) at 6 h is less than 10 ng·h/mL.

Consider `COc1ccc(-c2nc3ccc(N4CCNCC4)cc3[nH]c2=O)cc1OC`, for which the EC1.5 in the data set filed under Homo sapiens [1] is 2200 nM; in the data set filed under Homo sapiens [2], greater than 10000 nM. Besides, in the data set filed under Homo sapiens [11], the fold change (FC) turned out to be 1.1.
